In ChEMBL document CHEMBL1145937, “Optimization of the pharmacophore model for 5-HT7R antagonism. Design and synthesis of new naphtholactam and naphthosultam derivatives” (J Med Chem, 2003):

Columns and labels:
[1] = target: T1, 5-hydroxytryptamine receptor 7 (Rattus norvegicus, UniProt P32305); assay: Binding affinity towards 5-hydroxytryptamine receptor 7 on rat hypothalamus membranes using [3H]5-CT as radioligand.; type: tissue-based, Membrane
Outline: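 Rat hypothalamus homogenized in ice-cold 50 mM Tris-HCl pH 7.4, spun at 48 000g, washed and preincubated at 37 °C for 10 min. Membranes were resuspended in Tris buffer with 4 mM CaCl2, 1 mg/mL ascorbic acid, 0.01 mM pargyline and 3 μM pindolol, then incubated 120 min at 23 °C with 0.5 nM [3H]-5-CT. Nonspecific binding was set by 10 μM 5-HT. GF/C filtration, scintillation counting. Ki from IC50 via Cheng–Prusoff; 2–4 assays in triplicate.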

[2] = target: T2, 5-hydroxytryptamine receptor 7 (Homo sapiens, UniProt P34969); assay: Non-selective inhibitory activity was determined against 5-hydroxytryptamine 7 receptor
[3] = target: T2, 5-hydroxytryptamine receptor 7; assay: Binding affinity towards cloned human 5-hydroxytryptamine 7 receptor was determined in HEK293 cells using [3H]5-CT as radioligand; type: cell-based
[4] = target: T1, 5-hydroxytryptamine receptor 7; assay: Binding affinity towards cloned rat 5-hydroxytryptamine 7 receptor was determined using [3H]5-HT as radioligand
[5] = target: T2, 5-hydroxytryptamine receptor 7; assay: Binding affinity towards human recombinant 5-hydroxytryptamine 7 receptor was determined using [3H]5-CT as radioligand

T1 sequence (P32305 whole entry): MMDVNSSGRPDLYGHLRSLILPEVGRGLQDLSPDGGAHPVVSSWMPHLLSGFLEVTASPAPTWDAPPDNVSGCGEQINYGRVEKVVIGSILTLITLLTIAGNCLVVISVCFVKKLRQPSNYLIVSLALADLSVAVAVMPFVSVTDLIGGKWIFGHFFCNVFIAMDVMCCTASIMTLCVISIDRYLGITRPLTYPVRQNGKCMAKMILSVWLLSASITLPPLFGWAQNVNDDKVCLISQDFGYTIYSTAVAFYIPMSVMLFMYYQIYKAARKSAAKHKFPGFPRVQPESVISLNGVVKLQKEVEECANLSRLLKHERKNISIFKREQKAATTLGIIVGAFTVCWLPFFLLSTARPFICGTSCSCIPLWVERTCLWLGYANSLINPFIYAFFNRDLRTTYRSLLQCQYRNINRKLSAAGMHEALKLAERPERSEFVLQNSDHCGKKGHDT
T2 sequence (P34969 whole entry): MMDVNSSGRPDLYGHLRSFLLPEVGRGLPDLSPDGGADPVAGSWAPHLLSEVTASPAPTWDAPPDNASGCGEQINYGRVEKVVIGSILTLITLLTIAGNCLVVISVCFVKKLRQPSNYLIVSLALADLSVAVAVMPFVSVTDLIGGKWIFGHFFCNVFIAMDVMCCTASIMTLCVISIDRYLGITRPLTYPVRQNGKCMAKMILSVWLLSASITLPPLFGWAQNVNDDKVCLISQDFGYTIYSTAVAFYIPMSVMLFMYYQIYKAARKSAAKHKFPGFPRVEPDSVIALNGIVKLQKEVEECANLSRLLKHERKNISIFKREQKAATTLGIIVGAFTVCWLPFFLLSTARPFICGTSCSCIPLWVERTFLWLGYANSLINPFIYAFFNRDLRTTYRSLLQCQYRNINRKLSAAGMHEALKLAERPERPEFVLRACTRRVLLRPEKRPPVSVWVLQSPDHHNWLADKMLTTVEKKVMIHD

SMILES	Ki [1]	further results
CN1CCN(CCCCN2c3cccc4cccc(c34)S2(=O)=O)CC1	> 10000 nM	–
CC(C)(C)[C@@]1(O)CCN2C[C@@H]3c4ccccc4CCc4cccc(c43)[C@H]2C1	–	Ki [2]: 63.1 nM
CC1CCN(CCCCCN2c3cccc4cccc(c34)S2(=O)=O)CC1	> 10000 nM	–
CC1CCN(CCCCN2c3cccc4cccc(c34)S2(=O)=O)CC1	> 10000 nM	–
O=C1c2cccc3cccc(c23)N1CCCCN1CC=C(c2ccccc2)CC1	> 1000 nM	–
C[C@H]1CCCN(CC[C@@H](C)N(C)S(=O)(=O)c2cccc3ccccc23)C1	–	Ki [3]: 631 nM
CC1CCN(CCCCCCN2c3cccc4cccc(c34)S2(=O)=O)CC1	> 10000 nM	–
O=C1c2cccc3cccc(c23)N1CCCCCCN1CCN(c2ccccc2)CC1	> 1000 nM	–
O=S1(=O)c2cccc3cccc(c23)N1CCCCCCN1CCN(c2ccccc2)CC1	> 1000 nM	–
O=C1c2cccc3cccc(c23)N1CN1CCN(c2ccccc2)CC1	> 10000 nM	–
O=C1c2cccc3cccc(c23)N1CCCCCN1CCN(C2CCCCC2)CC1	> 10000 nM	–
COc1ccccc1N1CCN(CN2C(=O)c3cccc4cccc2c34)CC1	> 10000 nM	–
CC1CCN(CC[C@@H]2CCCCN2S(=O)(=O)c2cccc3ccccc23)CC1	–	Ki [3]: 15.8 nM
COc1ccccc1N1CCN(CCCCCCN2C(=O)c3cccc4cccc2c34)CC1	> 1000 nM	–
O=C1c2cccc3cccc(c23)N1CCCCN1CCN(c2ccccc2)CC1	631 nM	–
COc1cccc(S(=O)(=O)N2CCC[C@H]2CCN2CCC(C)CC2)c1	–	Ki [3]: 10 nM
CC1CCN(CC[C@@H]2CCCN2S(=O)(=O)c2ccc(Cl)c(Cl)c2)CC1	–	Ki [3]: 3.98 nM
O=C1c2cccc3cccc(c23)N1CCCCN1CCN(C2CCCCC2)CC1	> 10000 nM	–
O=C1c2cccc3cccc(c23)N1CCCCN1CCCCC1	> 10000 nM	–
Cc1cccc(O)c1-c1cccc2c1-c1cccc3c1[C@@H](C2)N(C)CC3	–	Ki [4]: 25.1 nM
CN1CCN(CCCCN2C(=O)c3cccc4cccc2c34)CC1	> 10000 nM	–
O=C1Nc2cccc3c2C1(CCCCN1CCN(C2CCCCC2)CC1)CCC3 (stereo not drawn)	–	Ki [5]: 100000 nM
CCN(CC)C(=O)[C@@H]1C=C2c3cccc4[nH]c(Br)c(c34)C[C@H]2N(C)C1	–	Ki [2]: 10 nM
O=S1(=O)c2cccc3cccc(c23)N1CCCCN1CCCCC1	> 10000 nM	–

SMILES	Ki [1]	further results
CC1CCN(CCCCN2C(=O)c3cccc4cccc2c34)CC1	> 1000 nM	–
Cc1cccc(C#N)c1-c1cccc2c1-c1cccc3c1[C@@H](C2)N(C)CC3	–	Ki [4]: 3.98 nM
COc1cccc(OC)c1-c1cccc2c1-c1cccc3c1[C@@H](C2)N(C)CC3	–	Ki [4]: 12.6 nM
C[C@H]1CCCN(CC[C@H](C)N(C)S(=O)(=O)c2cccc3ccccc23)C1	–	Ki [3]: 100000 nM
O=S1(=O)c2cccc3cccc(c23)N1CCCCN1CCN(c2ccccc2)CC1	1000 nM	–
COc1ccccc1N1CCN(CCCN2C(=O)c3cccc4cccc2c34)CC1	398 nM	–
CC1CCN(CC[C@@H](C)N(C)S(=O)(=O)c2cccc3ccccc23)CC1	–	Ki [3]: 31.6 nM
Cn1ccnc1SCCCCN1C(=O)c2cccc3cccc1c23	> 10000 nM	–
CC1CCN(CC[C@@H]2CCCN2S(=O)(=O)c2cccc(Br)c2)CC1	–	Ki [3]: 2 nM
C[C@@H]1CCCN(CC[C@H](C)N(C)S(=O)(=O)c2cccc3ccccc23)C1	–	Ki [3]: 1580 nM
O=C1c2cccc3cccc(c23)N1CCCCN1CCC(c2ccccc2)CC1	> 1000 nM	–
O=C1c2cccc3cccc(c23)N1CCCN1CCN(c2ccccc2)CC1	> 10000 nM	–
O=C1c2cccc3cccc(c23)N1CCCCN1CCC(C2CCCCC2)CC1	> 1000 nM	–
O=S1(=O)c2cccc3cccc(c23)N1CCCCCN1CCC(C2CCCCC2)CC1	> 10000 nM	–
O=C1c2cccc3cccc(c23)N1CCCCCN1CC=C(c2ccccc2)CC1	> 1000 nM	–
CC(C)C1CCN(CCCCCN2C(=O)c3cccc4cccc2c34)CC1	> 1000 nM	–
O=C1Nc2cccc3c2C1(CCCCN1CC=C(c2ccccc2)CC1)CCC3 (stereo not drawn)	50.1 nM	–
CC1CCN(CC[C@@H]2CCCN2S(=O)(=O)c2cccc3ccccc23)CC1	–	Ki [3]: 10 nM
CC1CCN(CCC2CCCN2S(=O)(=O)c2cccc(O)c2)CC1 (single isomer, unassigned)	31.6 nM	–
CCC(CO)NC(=O)[C@@H]1C=C2c3cccc4c3c(cn4C)C[C@H]2N(C)C1 (single isomer, unassigned) [METHYSERGIDE]	–	Ki [2]: 12.6 nM
CN1CCC(=C2c3ccccc3C=Cc3ccccc32)CC1 [CYPROHEPTADINE]	–	Ki [2]: 50.1 nM
CN1C[C@@H](NS(=O)(=O)N(C)C)C[C@@H]2c3cccc4c3c(cn4C)C[C@H]21 [MESULERGINE]	–	Ki [2]: 7.94 nM
Cc1nc2sccn2c(=O)c1CCN1CCC(=C(c2ccc(F)cc2)c2ccc(F)cc2)CC1 [RITANSERIN]	–	Ki [2]: 15.8 nM
Cc1cccc(S(=O)(=O)N(C)[C@H](C)CCN2CCC(C)CC2)c1 [SB-258719]	79.4 nM	–
